# Most compounds without a hit are left out; they make up all but 2% or so of the library.
# NR1D1 modulator = modulators of Rev-erb alpha DNA binding, primary screen, biochemical, FITC-DNA, fluorescence polarization, uHTS; actives 0.79% (n = 370,000); Rev-erbα–FITC-DNA binding, 90 min; AID 1259318, 2017; activity, % at 10 µM;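 active means activity above about 14%, limit read from the data; passing the limit was not always enough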;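 further: 0% = DMSO wells with 35 nM protein and 100% = DMSO wells with 750 nM protein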
# NR2E3 ag-1 = inhibitors of NR2E3-RetCOR corepressor binding, primary screen, NR2E3 agonist project, biochemical, TR-FRET, GST-NR2E3, biotin-RetCOR. inhibition of corepressor binding, % at 4.78 µM. 1536-well. AID 2300, 2010. actives 0.12% (n = 320,000);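 active means percent inhibition above the cutoff of mean plus 3 SD of all tested compounds, set per screening campaign, cut at about 20% in these data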;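 further: 0% = DMSO wells and 100% = biotin wells as full block of FRET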
#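 System: GST-tagged NR2E3 plus biotinylated RetCOR corepressor; Amount: 1.35 nM GST-tagged NR2E3 final; Dosing: single nominal compound dose of 4.8 µM; Schedule: 5 h incubation at 4 °C; Technique: TR-FRET with europium anti-GST and streptavidin-D2, 340 nm excitation; Controls: biotin wells as high control, 0.6% DMSO wells as low control.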
# PG9 Ab binder = binders of HIV-1 gp120 antibody PG9, primary screen, biochemical, TR-FRET. HIV-1 gp120 / PG9 antibody interaction. TR-FRET gp120-PG9 antibody binding. inhibition, % at 6.7 µM. actives 0.43% (n = 360,000). AID 624416, 2012; in the data active means inhibition above about 8.5%
# NR2E3 ag-2 = NR2E3 agonists in two-hybrid cells, primary screen, cell-based, luminescence, CHO-S, Gal4-NCOR/VP16-NR2E3; luciferase; inhibition of corepressor binding, % at 3.98 µM; actives 0.35% (n = 360,000);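 active means inhibition above the mean of all tested compounds plus 3 SD, cut at about 70% in these data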;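 further: 0% = DMSO with NR2E3 transfected cells and 100% = cells lacking NR2E3 construct; higher means lower luciferase signal from less NR2E3 corepressor binding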
# Neddylation inh = inhibitors of cullin neddylation, primary screen, biochemical, TR-FRET, uHTS, NAE and Ubc12; calls only at 25 µM; NEDD8-conjugating enzyme Ubc12 (Homo sapiens) + NEDD8-activating enzyme E1 regulatory …; actives 0.58% (n = 360,000); in the data active means inhibition above about 36%
# Target sequence (P61081 whole entry, looked up): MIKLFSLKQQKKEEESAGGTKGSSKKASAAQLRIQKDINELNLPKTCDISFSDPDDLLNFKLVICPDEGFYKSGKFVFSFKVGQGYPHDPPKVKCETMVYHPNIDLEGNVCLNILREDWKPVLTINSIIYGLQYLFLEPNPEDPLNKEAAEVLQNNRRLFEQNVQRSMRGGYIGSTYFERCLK
# Target sequence (Q13564 whole entry, looked up): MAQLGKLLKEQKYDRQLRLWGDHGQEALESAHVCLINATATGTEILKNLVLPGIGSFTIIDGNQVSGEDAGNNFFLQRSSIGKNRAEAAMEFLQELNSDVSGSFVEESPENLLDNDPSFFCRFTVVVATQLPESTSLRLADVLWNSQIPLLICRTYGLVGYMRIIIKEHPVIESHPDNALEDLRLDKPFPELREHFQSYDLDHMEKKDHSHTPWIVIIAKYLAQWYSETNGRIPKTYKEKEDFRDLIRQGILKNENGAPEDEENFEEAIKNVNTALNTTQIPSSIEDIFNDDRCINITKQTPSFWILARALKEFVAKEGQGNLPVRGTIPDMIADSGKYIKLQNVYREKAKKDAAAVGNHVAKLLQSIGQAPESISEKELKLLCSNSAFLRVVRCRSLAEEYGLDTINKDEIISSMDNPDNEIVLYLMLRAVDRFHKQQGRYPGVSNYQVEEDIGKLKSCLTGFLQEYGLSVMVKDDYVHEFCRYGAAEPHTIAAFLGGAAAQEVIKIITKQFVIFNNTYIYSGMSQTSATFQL
# PG9 bind confirm = binders of anti-gp120 antibody PG9, confirmation, biochemical, TR-FRET. shares compounds with PG9 Ab binder. TR-FRET PG9 antibody binding. inhibition, % at 6.7 µM. actives 90% (n = 1,500). AID 651571, 2012; in the data active means inhibition above about 9%
# PGV04 Ab binding = binders of control antibody PGV04, counter-screen for PG9 antibody binder project, biochemical, TR-FRET, distinct HIV envelope site; shares compounds with PG9 Ab binder; TR-FRET PGV04 antibody-gp120 binding; inhibition, % at 6.7 µM; actives 95% (n = 1,500); in the data active means inhibition above about 9.5%
# An asterisk follows results filed as active; i = inactive; · = no result shown.
SMILES,NR1D1 modulator,NR2E3 ag-1,PG9 Ab binder,NR2E3 ag-2,Neddylation inh,PG9 bind confirm,PGV04 Ab binding
COCCCN1C(=O)C(=O)/C(=C(/O)c2ccc(OC(C)C)cc2)C1c1cccnc1 (centres undefined),0,18,10*,-14,i,14*,19*
Cc1onc(-c2ccccc2Cl)c1C(=O)Nc1nnc(-c2ccc(Cl)cc2Cl)s1,-1,1,15*,-27,i,39*,55*
CN(C)S(=O)(=O)c1ccc(Cl)c(NC(=O)CNC2(C)CCS(=O)(=O)C2)c1 (centres undefined),-2,·,3,31,i,·,·
COc1cccc(C(=O)Nc2cc(C(=O)NCc3ccc(C)cc3)ccc2N2CCC3(CC2)CC(c2ccccc2)=NO3)c1,2,7,11*,-55,i,4,6
CCCCNC(=O)C(NC(=O)c1cccc(C(F)(F)F)c1)C(=O)c1ccccc1 (centres undefined),-9,·,27*,-8,i,41*,55*
COc1ccc(S(=O)(=O)N(C)C)cc1NC(=O)CN1C(=O)NC2(CCCC2)C1=O,1,3,0,-9,i,·,·
Cc1ccc(S(=O)(=O)N2C(c3ccc(Cl)c(Cl)c3)CC=C(C(=O)O)C2c2ccc(Cl)cc2)cc1 (centres undefined),-3,·,-2,·,i,·,·
CCc1c(C)nc2ccc(Br)cc2c1Cl,4,0,9.3*,-26,i,24*,26*
CCOC(=O)[C@]12CCCC=C1N(Cc1cccc3ccccc13)C(=O)[C@H](CC(=O)NCCc1ccccc1OC)C2,4,·,-1,18,i,·,·
Cc1ccc(S(=O)(=O)N(C)C)cc1NC(=O)C(C)NC(C)c1cccs1 (centres undefined),1,1,2,9,i,·,·
COCCNc1nc(NCc2ccc(C)cc2C)c2sccc2n1,-2,·,0,5,i,·,·
COc1cccc(NC(=O)c2cnc(SCC(=O)NCc3ccc4c(c3)OCO4)n(C)c2=O)c1,7,0,26*,-10,i,30*,43*
Cc1onc(-c2ccccc2)c1C(=O)Nc1cccc2nsnc12,16,-2,66*,-39,i,72*,81*
CN(CC#CC1=CCCCC1)/C(N)=N/C(=O)OCc1ccccc1,2,·,·,·,·,·,·
Cc1ccc2c(c1)-c1c(cnn1CC(=O)NCCc1cccc(F)c1)CO2,-3,·,·,·,·,·,·
COc1ccc2oc(=O)c(C(=O)NCc3ccccc3)cc2c1,14,3,0,-16,i,·,·
Cc1ccc(S(=O)(=O)CCC(=O)N(CCCN2CCOCC2)c2nc3ccccc3s2)cc1,5,-1,9.6*,-49,i,7,11*
NC(=O)C1CCN(c2ccc(S(=O)(=O)N3CCC(Cc4ccccc4)CC3)cn2)CC1,1,1,14*,-21,i,24*,34*
Cc1cc(NC(=O)c2ccc3c(c2)C(=O)N(CCC(C)C)C3=O)no1,-2,-1,12*,-22,i,7,8
COc1cc2ncnc(NCc3ccccc3C)c2cc1OC,-3,2,-1,-4,i,·,·
CCn1c(=N)c(S(=O)(=O)c2ccc(C)cc2)cc2c(=O)n3ccccc3nc21,-4,3,2,·,·,·,·
N=c1c2ccccc2nc2n1CCCCCCCCCCC2,-3,3,0,-9,i,·,·
Cc1nn(CCC(=O)NNC(=O)Nc2ccc(F)cc2)c(C)c1[N+](=O)[O-],7,·,·,·,·,·,·
CCCOc1ccc(/C(O)=C2/C(=O)C(=O)N(c3ccccn3)C2c2ccc(OC)cc2)cc1C (centres undefined),-4,8,17*,-17,i,25*,36*
OC(c1ccccc1)(c1nc(-c2cccc(C(F)(F)F)c2)cs1)C(F)(F)F (centres undefined),2,·,3,-36,i,·,·

# Assay outcomes deposited in PubChem by several laboratories.
